ABHD5-PLIN5 inh: ABHD5-PLIN5 interaction inhibitors, primary screen, cell lysate, split luciferase complementation, luminescence. Split G. princeps luciferase complementation, 4 h. inhibition, % at 4 µM. 360,000 compounds, 0.78% hits;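 active means inhibition above the mean inhibition across every tested compound plus 3 SD, cut at about 22% in these data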;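 further: 0% = DMSO only wells and the 100% control is not disclosed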
A3A deaminase: APOBEC3A ssDNA deaminase inhibitors, primary screen, selectivity assay for APOBEC3G inhibitor project, biochemical, FAM/TAMRA oligo cleavage fluorescence; 330,000 compounds, 0.41% hits; DNA dC->dU-editing enzyme APOBEC-3A (Homo sapiens), P31941; recombinant A3A, FAM/TAMRA ssDNA deamination fluorescence; inhibition, % at 20 µM; AID 493011, 2011;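 active means at least 40% inhibition at 20 µM here, with at most 30% in a related deaminase screen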;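 further: plate controls were A3A with DMSO for no effect and wells lacking A3A enzyme for full effect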
FN deposit inh: inhibitors of fibronectin matrix deposition, primary screen, AH1F cells, Alexa488-fibronectin fluorescence, plate reader. AH1F fibroblasts, overnight. inhibition, % at 12.6 µM. 350,000 compounds, 0.086% hits. AID 743247, 2014;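 active means mean inhibition across replicates of 30% or more, regardless of how many single replicates reach that level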;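 further: positive control wells lacked labelled fibronectin entirely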
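Material: AH1F fibroblast monolayer depositing Alexa488-labelled fibronectin into matrix | Input: 10000 AH1F cells/well | Medium: DMEM plus 2% serum, read in PBS | Reagent: Alexa488-fibronectin, 24 nM final in well | Compound dosing: One dose per compound, pinned | Schedule: 1 h adhesion, overnight exposure | Measured by: Fluorescence at 485 nm excitation, 525 nm emission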
APOBEC3G inh: APOBEC3G DNA deaminase inhibitors, primary screen, biochemical, fluorescence, single-stranded DNA substrate, uHTS; AID 493012, 2011; inhibition, % at 20 µM; recombinant A3G, ssDNA deamination FAM/TAMRA fluorescence; 330,000 compounds, 0.28% hits;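 active means inhibition of at least 40% at 20 µM, with no more than 30% in the related APOBEC3A deaminase screen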;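 further: plate controls were DMSO wells with A3G for no effect and wells lacking A3G enzyme for full effect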
A3A conf: APOBEC3A deaminase inhibitors, retest, confirmation, selectivity assay for APOBEC3G inhibitor project, biochemical, single concentration, fluorescence readout | shares compounds with A3A deaminase | recombinant A3A, ssDNA deaminase UDG fluorescence assay | 1,400 compounds, 63% hits | inhibition, % at 20 µM;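 active means inhibition reaching a set limit, 80% of the first screen's cutoff, at 20 µM in any replicate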;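 further: plate controls were DMSO wells with A3A for no effect and wells lacking A3A enzyme for full effect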
UDG A3A counter: E. coli UDG inhibitors, confirmation, counter-screen for APOBEC3A inhibitor project, biochemical, single concentration, fluorescence, FAM/TAMRA oligo; shares compounds with A3A deaminase; UDG counterscreen, FAM/TAMRA uracil oligo fluorescence; inhibition, % at 20 µM; 1,000 tested, under 10 active; AID 504714, 2011; call rule not given here
* hit, by the source's call; . = no result given. Most compounds without a hit are left out; they make up all but 1.2% or so of the library.

SMILES | ABHD5-PLIN5 inh | A3A deaminase | FN deposit inh | APOBEC3G inh | A3A conf | UDG A3A counter
Cc1sc2ncnc(N3CCC(C(=O)Nc4ccc(C#N)c(Cl)c4)CC3)c2c1C | -3 | 53* | 9 | 7 | 10 | .
COc1cccc(Oc2coc3cc(OC(=O)N(C)C)ccc3c2=O)c1 | -16 | 99* | -2 | -5 | 6 | 1
C/C=C/c1ccc(C2[C@@H]3CN(C(=O)C4CCC4)C[C@H]2N3)cc1 (stereo partly drawn) | . | . | -5 | . | . | .
COc1ccc2c3c1OC1C(O)C=CC4C(C2)[N+](C)(C)CCC341 (stereo not drawn) | 3 | 71* | 2 | 16 | 51* | .
C/C=C/c1ccc(C2[C@@H]3CN(Cc4cccc(F)c4)C[C@H]2N3)cc1 (stereo partly drawn) | . | . | -3 | . | . | .
COc1ccc(OC(=O)N(C)C[C@@H]2OCc3ccccc3-c3c(n(C)c4ccccc34)C(=O)N([C@@H](C)CO)C[C@H]2C)cc1 | . | . | 1 | . | . | .
COP(=O)(OC)OC=C(Cl)Cl | . | . | -5 | . | . | .
COc1cccc(-c2ccc([C@@H]3[C@H]4CN(C(=O)Cc5ccncc5)CCCCN4[C@H]3CO)cc2)c1 | . | . | 8 | . | . | .
CN1CCC(OC(=O)Cc2ccccc2)CC1 | -3 | 0 | -3 | 0 | . | .
CCCCCCC[n+]1ccc(-c2cc[n+](CCCCCCC)cc2)cc1 | 8 | 58* | -5 | 28 | 75* | -2
O=C1CNC[C@@H]2[C@@H](c3ccc(Br)cc3)[C@H](CO)N12 | . | . | 3 | . | . | .
CN1[C@H](CO)[C@H]2c3ccccc3NC[C@H]21 | . | . | -8 | . | . | .
C/C=C/c1ccc([C@H]2[C@H](CO)N3CCCCN(C(=O)Cc4cccnc4)C[C@@H]23)cc1 | . | . | 4 | . | . | .
C/C(=N\NC(=O)c1ccccc1)c1c(O)n(Cc2ccccc2)c(=O)[nH]c1=O | 6 | 1 | 1 | -6 | . | .
C[C@@H]1CC2(CCCC[N+]2(C)C)C[C@H]1C | -3 | 81* | . | 28 | 68* | -2
CC(C)(C#CCCCCC#CC(C)(C)[N+](C)(C)C)[N+](C)(C)C | . | 51* | . | 14 | 46* | .
C[N+](C)(C)c1ccccc1 | -8 | 70* | 7 | 14 | 78* | -2
C[N+]1(CC(COCc2ccccc2)OC(=O)Cc2ccccc2)CCOCC1 (stereo not drawn) | 3 | 41* | 2 | 18 | 69* | 1
C[C@H](CO)N1C[C@H](C)[C@H](CN(C)C(=O)Oc2ccc3ccccc3c2)OCc2cn(nn2)CCCC1=O | . | . | -2 | . | . | .
O=Cc1cn(Cc2ccccc2F)c2ccccc12 | 3 | 45* | 5 | 14 | 28 | .
C[N+]12CCC(CC1)C(C#N)(N1CCOCC1)C2 (stereo not drawn) | 4 | 46* | 8 | 17 | 81* | -1
CCCC[N+]12CCC(CC1)C(=C(c1ccccc1)c1ccccc1)C2 | 3 | 97* | 6 | 12 | 71* | 0
CCN(CC)P(c1n(C)cc[n+]1C)N(CC)CC | 4 | 62* | . | 11 | 65* | -1
CCOC(=O)/C(CCCN(CC)CC)=N\O | 2 | 75* | . | 19 | 78* | 1
Nc1c2c(nc3ccccc13)CCN(Cc1ccccc1)C2 | -1 | -4 | -5 | -8 | . | .
SMILES | ABHD5-PLIN5 inh | A3A deaminase | FN deposit inh | APOBEC3G inh | A3A conf | UDG A3A counter
COc1ccc2[nH]cc(CCN=C(N)N)c2c1 | 7 | 54* | -3 | 14 | 28* | -2
CCCCCn1c(N)c(C(=O)NCCN2CCOCC2)c2nc3ccccc3nc21 | 5 | -3 | . | -7 | . | .
C/C=C/c1ccc(C2[C@@H]3CN(C(C)=O)C[C@H]2N3)cc1 (stereo partly drawn) | . | . | -5 | . | . | .
C[C@@H]1CN([C@H](C)CO)C(=O)c2c(c3ccccc3n2C)-c2ccccc2CO[C@@H]1CN(C)C(=O)Oc1ccccc1 | . | . | 2 | . | . | .
Cc1c(NP(=S)(C(C)(C)C)C(C)(C)C)c(=O)n(-c2ccccc2)n1C | -1 | -1 | -2 | 0 | . | .
COc1ccc(-n2c(O)c(/C(C)=N/Nc3ccccc3)c(=O)[nH]c2=O)cc1 | 15 | -2 | 10 | -4 | . | .
C[C@@H]1CN([C@@H](C)CO)C(=O)CCCn2cc(nn2)CO[C@@H]1CN(C)C(=O)Oc1ccc2ccccc2c1 | . | . | 8 | . | . | .
O=C(Cc1ccccc1)N1CC2(C1)[C@H](c1ccccc1)[C@@H](CO)N2Cc1cccc(Cl)c1 | . | . | 7 | . | . | .
C=C1C(O)(c2ccccc2)C2CC[N+]1(C)CC2 (stereo not drawn) | 1 | 76* | 2 | 22 | 74* | 5
CC(C)[N+](C)(CCC(C(N)=O)(c1ccccc1)c1ccccc1)C(C)C | -3 | 68* | 4 | 15 | 83* | 3
C[N+]1(CC2COC(c3ccco3)O2)CCCCC1 (stereo not drawn) | -2 | 60* | -4 | 25 | 66* | -1
C[N+]1(C)[C@@H]2CC[C@H]1CC(OC(=O)C(c1ccccc1)c1ccccc1)C2 (stereo partly drawn) | 5 | 46* | -3 | 21 | 61* | .
C=Cc1ccc(Cn2c(C(=O)O)c(C=O)c3ccccc32)cc1 | -4 | 74* | -19 | 5 | 17 | .
Cc1ccc(OC(=O)N(C)C[C@@H]2OCc3ccccc3-c3c(n(C)c4ccccc34)C(=O)N([C@@H](C)CO)C[C@@H]2C)cc1 | . | . | 2 | . | . | .
Cc1cc(/C=C2\C(=O)NC(=O)N(c3cccc(F)c3)C2=O)c(C)n1-c1cc(C(=O)O)cc(C(=O)O)c1 | 10 | 70* | -2 | 29 | 53* | 7
COc1ccc(N=C2SCCCN2C)cc1 | 3 | 48* | 22 | 24 | 72* | 1
